Data set [1] can be described thus: Cmax in rat at 20 mg/kg, po. It counts as ADME, organism-based. Also on record: dose 20 mg/kg, route oral. Particulars: in vivo. The method in brief:
(§1)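 Healthy male rats (200–220 g), four per group, dosed orally at 20 mg/kg. Plasma exposure parameters derived: Cmax, Tmax, terminal half-life after oral dosing, and area under the concentration curve.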

The nature of data set [2]: Tmax in rat at 20 mg/kg, po. More on the design: dose 20 mg/kg, route oral. It counts as ADME, organism-based. Particulars: in vivo. The essentials:
as §1

Data set [3] can be described thus: Terminal half life in rat at 20 mg/kg, po. Conditions: in vivo, read-out: beta t1/2 (converted). Also on record: dose 20 mg/kg, route oral. It counts as ADME, organism-based. The essentials:
as §1

Data set [4] is described as follows: AUC (0 to t) in rat at 20 mg/kg, po. It counts as ADME, organism-based. Also on record: dose 20 mg/kg, route oral. Conditions: plasma. The method in brief: as §1
The species named for data set [5] is Mus musculus. Kind of data set: animal or person. Particulars: ICR, Blood, po, 1 h, read-out: INH.
For data set [6], the species on record is Mus musculus. The data set is described as follows: animal or person. Conditions: ICR, Blood, po, 1 h, read-out: INH. The source holds these as a separate data set.

The term Cmax denotes the highest concentration seen after dosing. A word on the Tmax: it is the time from dosing to the highest level. What is called AUC(0-t) is the area under the concentration-time curve up to a stated or last time point. In the case of `N[C@@H](CC(=O)N1CCn2nnc(-c3ccccn3)c2C1)Cc1cc(F)c(F)cc1F.O=C(O)/C=C/C(=O)O`, the Cmax in data set [1] is 484 ng/mL. For the same compound, the Tmax in data set [2] amounted to 1.38 h. Further, the half-life in data set [3] is 2.67 h. The AUC(0-t) in data set [4] is 2510 ng·h/mL.

In data set [1], `N[C@@H](CC(=O)N1CCn2nnc(C(F)(F)F)c2C1)Cc1cc(F)c(F)cc1F.O=C(O)/C=C/C(=O)O` gave a Cmax of 965 ng/mL. The Tmax in data set [2] was found to be 0.88 h. The half-life in data set [3] is 2.53 h. In data set [4], this compound showed an AUC(0-t) of 4560 ng·h/mL. Besides, the inhibition in vivo at 3 mg/kg in data set [5] is 19%. For the same compound, the inhibition in vivo at 10 mg/kg in data set [6] amounted to 27%.

As to `Cl.NC(=O)c1nnn2c1CN(C(=O)C[C@H](N)Cc1cc(F)c(F)cc1F)CC2`, the highest concentration (Cmax) in data set [1] stood at 231 ng/mL. The Tmax in data set [2] amounted to 0.63 h. In addition, the half-life in data set [3] is 2.23 h. In data set [4], this compound returned an AUC(0-t) of 871 ng·h/mL.

`Cl.N[C@@H](CC(=O)N1CCn2nnc(-c3ccco3)c2C1)Cc1cc(F)c(F)cc1F`: in data set [1], the maximum concentration (Cmax) was found to be 255 ng/mL. Besides, the Tmax in data set [2] is 1 h. Moreover, the half-life in data set [3] was 1.87 h. Moreover, the AUC(0-t) in data set [4] was determined as 730 ng·h/mL.

For the compound `Cl.N[C@@H](CC(=O)N1CCn2nnc(-c3ccc(C(=O)O)cc3)c2C1)Cc1cc(F)c(F)cc1F`, in data set [1], the Cmax is 600 ng/mL. Besides, the Tmax in data set [2] amounted to 0.38 h. Moreover, the half-life in data set [3] was 2.18 h. In data set [4], the AUC(0-t) was 1130 ng·h/mL.

Compound `Cl.N[C@@H](CC(=O)N1CCn2nnc(C(F)F)c2C1)Cc1cc(F)c(F)cc1F` registered a Cmax in data set [1] of 695 ng/mL. Also, the time to peak (Tmax) in data set [2] is 1 h. The half-life in data set [3] is 2.27 h. This compound showed an exposure AUC(0-t) in data set [4] of 2520 ng·h/mL.

As to `N[C@@H](CC(=O)N1CCn2nnc(-c3cnco3)c2C1)Cc1cc(F)c(F)cc1F.O=C(O)/C=C/C(=O)O`, the Cmax in data set [1] amounted to 475 ng/mL. Besides, in data set [2], the time to peak (Tmax) was determined as 1.88 h. In addition, the half-life in data set [3] was 1.35 h. Further, the AUC(0-t) in data set [4] amounted to 1640 ng·h/mL.
